Source: ChEMBL document CHEMBL5247635 (Eur J Med Chem, 2022)
Calls of active or inactive are those of the source. The rule behind the calls is not given here.

Key:
[1] = Thermodynamic aqueous solubility of compound at 25 degreeC measured after 24 hrs by HPLC analysis; assay type: physicochemical; details: buffer, read-out: Therm_solubility
How it was run: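 Excess compound was suspended in water (pH 5.5), sonicated 10 min, equilibrated overnight at room temperature, and centrifuged. Supernatant was diluted and quantified by HPLC (UV 254 nm) against a five-point standard curve (10–500 µM).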

[2] = biological target: T1, Trypanothione reductase (Leishmania infantum, UniProt A4HSF7); experiment: Inhibition of HIS-tagged recombinant Leishmania infantum TryR oxidoreductase activity expressed in Escherichia coli in the presence of NADPH by spectrophotometry based DTNB-coupled assay
How it was run: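 HIS-tagged LiTryR was used in a DTNB-coupled assay at 26 °C. Buffer: 40 mM HEPES pH 7.5, 1 mM EDTA, 30 µM NADP+, 25 µM DTNB, 150 µM NADPH, 1.75% DMSO. Standard runs used 1 µM TS2 and 7 nM enzyme; cross-species runs used 50 µM TS2 and 0.5 nM enzyme. Started with NADPH + TS2; TNB read at 412 nm. Compounds were screened at 75 µM first. Three independent experiments.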

[3] = biological target: T1, Trypanothione reductase; experiment: Disruption of HIS-FLAG-tagged recombinant Leishmania infantum TryR dimerization expressed in Escherichia coli Rossetta BL21 (DE3) cells incubated for 16 hrs by ELISA analysis
How it was run: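 400 nM HIS-FLAG-tagged LiTryR (co-purified with HIS-tagged LiTryR as heterodimer) incubated with compound (3.1–75 μM) in 50 mM Tris pH 8.0, 300 mM NaCl, 16 h, 37 °C with vigorous shaking; centrifuged, supernatant captured on α-FLAG plates, detected with HRP-α-HIS antibody and o-phenylenediamine, A490. Signal normalized to DMSO; IC50 by nonlinear regression; triplicate, three independent experiments.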

[4] = biological target: Trypanothione reductase (Trypanosoma brucei brucei, UniProt P39051); experiment: Inhibition of HIS-tagged recombinant Trypanosoma brucei TryR oxidoreductase activity expressed in Escherichia coli in the presence of NADPH by spectrophotometry based DTNB-coupled assay
How it was run: (§1)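 HIS-tagged TryR from each species was expressed in E. coli. Activity was read by DTNB-coupled assay at 26 °C in 40 mM HEPES pH 7.5, 1 mM EDTA, 30 µM NADP+, 25 µM DTNB, 150 µM NADPH, 1.75% DMSO. Conditions were 50 µM TS2 and 0.5 nM enzyme; reaction started with NADPH + TS2. TNB absorbance at 412 nm. Three independent experiments.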

[5] = biological target: Trypanothione reductase (Trypanosoma cruzi, UniProt P28593); experiment: Inhibition of HIS-tagged recombinant Trypanosoma cruzi TryR oxidoreductase activity expressed in Escherichia coli in the presence of NADPH by spectrophotometry based DTNB-coupled assay; how it was run: as §1
[6] = biological target: Trypanothione reductase (Trypanosoma congolense, UniProt P13110); experiment: Inhibition of HIS-tagged recombinant Trypanosoma congolense TryR oxidoreductase activity expressed in Escherichia coli in the presence of NADPH by spectrophotometry based DTNB-coupled assay; how it was run: as §1
[7] = tested on: Leishmania infantum; experiment: Antileishmanial activity against Leishmania infantum MCAN/ES/89/IPZ229/1/89 axenic amastigotes assessed as reduction in parasite viability treated for 24 hrs by PI staining based flow cytometry; assay type: functional, organism-based; details: MCAN/ES/89/IPZ229/1/89, 24 h
How it was run: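 Axenic amastigotes were seeded from log-phase cultures at 10^5 parasites/mL in M199-based medium at pH 5.4. They were derived from promastigotes by 3 days at 37 °C. Compounds at 2.3–75 µM for 24 h at 37 °C. Viability read by propidium iodide flow cytometry. EC50 ± SE from three independent experiments, each in triplicate.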

[8] = Cytotoxicity against human HepG2 cells assessed as reduction in cell proliferation treated for 24 hrs by crystal violet staining based analysis; assay type: toxicity
[9] = Selectivity index, ratio of CC50 for human HepG2 cells to EC50 for Leishmania infantum MCAN/ES/89/IPZ229/1/89 axenic amastigotes; assay type: toxicity; details: read-out: Ratio CC50/EC50
[10] = tested on: Leishmania infantum; experiment: Antileishmanial activity against GFP-expressing Leishmania infantum intracellular amastigotes infected in human THP-1 derived macrophage cells assessed as reduction in parasite viability measured for 72 hrs by resazurin/alamar blue fluorometric assay; assay type: functional, organism-based
How it was run: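 Human THP-1-derived macrophages infected with GFP-expressing L. infantum amastigotes; compounds at 2.3–75 µM, infected cells monitored for 72 h. EC50 ± SE from three independent experiments.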

[11] = Cytotoxicity against human HepG2 cells assessed as reduction in cell proliferation measured after 72 hrs by crystal violet staining based analysis; assay type: toxicity
[12] = Selectivity index, ratio of CC50 for human HepG2 cells to EC50 for GFP-expressing Leishmania infantum intracellular amastigotes infected in human THP-1 derived macrophage cells; assay type: toxicity, cell-based; details: read-out: Ratio CC50/EC50
[13] = tested on: Leishmania infantum; experiment: Antileishmanial activity against Leishmania infantum promastigotes assessed as reduction in non-protein thiol content at 75 uM incubated for 1 hrs by CMF diacetate probe based flow cytometry relative to control; assay type: functional; parameters: scale not given: the % may be the effect or the level left
How it was run: (§2)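 Promastigotes grown in RPMI-1640 with 10% FCS and 25 mM HEPES pH 7.2 at 26 °C. Treatments were 75 µM for 1 h, 5 mM BSO for 72 h, or both combined; vehicle served as control. Some parasites were also H2O2-treated. Non-protein thiols read by flow cytometry as CMF diacetate green fluorescence in PI-excluding live parasites. Means of nine independent experiments with 99.0% confidence intervals.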

[14] = tested on: Leishmania infantum; experiment: Antileishmanial activity against Leishmania infantum promastigotes assessed as reduction in total thiol content at 75 uM treated for 1 hr by CMF diacetate probe based flow cytometry relative to control; assay type: functional; parameters: scale not given: the % may be the effect or the level left; how it was run: as §2
[15] = tested on: Leishmania infantum; experiment: Antileishmanial activity against H2O2-induced Leishmania infantum promastigotes assessed as reduction in non-protein thiol content at 75 uM treated for 1 hr in presence of BSO by CMF diacetate probe based flow cytometry relative to control; assay type: functional; parameters: scale not given: the % may be the effect or the level left; how it was run: as §2
[16] = biological target: Trypanothione reductase (Leishmania infantum) (UniProt A4HSF7); experiment: Mixed non-competitive inhibition of Leishmania infantum TryR using TS2 as substrate assessed as increase in apparent inhibition constant of initial EI complex by plot analysis
How it was run: (§3)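 Final assay: 40 mM HEPES pH 7.5, 1 mM EDTA, 300 µM NADPH, 60 µM NADP+, 150 µM DTNB, 3.1–100 µM TS2, 1.04% DMSO, 0.5 nM LiTryR, with serially diluted inhibitor. Enzyme was added last by automated dispenser to avoid preincubation. Progress curves were read at 412 nm at 26 °C; initial and steady-state velocities were fitted to kinetic models. Three independent experiments.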

[17] = biological target: Trypanothione reductase (Leishmania infantum) (UniProt A4HSF7); experiment: Time-dependent inhibition of Leishmania infantum TryR using TS2 as substrate assessed as decrease in initial velocity rate at fixed TS2 concentration; how it was run: as §3
[18] = biological target: Trypanothione reductase (Leishmania infantum) (UniProt A4HSF7); experiment: Time-dependent inhibition of Leishmania infantum TryR using TS2 as substrate assessed as decrease in final steady-state velocity at fixed TS2 concentration; how it was run: as §3
[19] = biological target: Trypanothione reductase (Leishmania infantum) (UniProt A4HSF7); experiment: Mixed non-competitive inhibition of Leishmania infantum TryR using TS2 as substrate assessed as increase in apparent inhibition constant of high affinity EI complex by plot analysis; how it was run: as §3
[20] = biological target: T1, Trypanothione reductase; experiment: Mixed non-competitive inhibition of Leishmania infantum TryR using TS2 as substrate assessed as inhibition constant of first equilibrium by plot analysis; how it was run: as §3
[21] = biological target: T1, Trypanothione reductase; experiment: Mixed non-competitive inhibition of Leishmania infantum TryR using TS2 as substrate assessed as inhibition constant of two-step induced-fit mechanism by plot analysis; how it was run: as §3

Trypanothione reductase (Leishmania infantum), sequence (A4HSF7 as listed by the source): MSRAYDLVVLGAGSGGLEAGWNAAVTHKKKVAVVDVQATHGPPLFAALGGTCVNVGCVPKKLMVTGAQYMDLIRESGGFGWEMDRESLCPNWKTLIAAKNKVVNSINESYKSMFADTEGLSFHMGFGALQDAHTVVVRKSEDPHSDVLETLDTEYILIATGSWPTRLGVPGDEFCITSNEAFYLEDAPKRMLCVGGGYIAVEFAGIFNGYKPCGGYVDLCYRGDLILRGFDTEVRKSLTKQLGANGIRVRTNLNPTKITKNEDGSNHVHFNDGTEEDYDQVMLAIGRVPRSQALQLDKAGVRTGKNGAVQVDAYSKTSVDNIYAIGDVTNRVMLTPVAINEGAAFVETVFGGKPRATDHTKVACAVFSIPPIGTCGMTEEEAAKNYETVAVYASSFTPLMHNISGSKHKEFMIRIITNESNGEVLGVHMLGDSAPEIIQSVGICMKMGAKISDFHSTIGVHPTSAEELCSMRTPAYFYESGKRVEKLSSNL
T1 sequence (A4HSF7 whole entry): as the sequence (A4HSF7 as listed by the source) above
Trypanothione reductase (Trypanosoma congolense, UniProt P13110), sequence (P13110 whole entry): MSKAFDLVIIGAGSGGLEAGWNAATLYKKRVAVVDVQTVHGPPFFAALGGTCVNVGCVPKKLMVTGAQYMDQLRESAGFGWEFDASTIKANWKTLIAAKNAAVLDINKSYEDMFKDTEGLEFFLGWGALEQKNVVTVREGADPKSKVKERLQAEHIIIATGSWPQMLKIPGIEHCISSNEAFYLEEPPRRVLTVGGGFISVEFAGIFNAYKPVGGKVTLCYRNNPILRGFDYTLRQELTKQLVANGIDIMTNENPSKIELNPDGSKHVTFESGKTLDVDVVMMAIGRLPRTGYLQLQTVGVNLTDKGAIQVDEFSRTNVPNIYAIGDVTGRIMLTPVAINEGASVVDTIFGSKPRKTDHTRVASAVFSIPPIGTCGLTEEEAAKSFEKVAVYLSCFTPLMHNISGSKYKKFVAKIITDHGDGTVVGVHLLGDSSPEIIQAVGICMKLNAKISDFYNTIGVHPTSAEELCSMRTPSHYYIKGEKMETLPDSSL
Trypanothione reductase (Trypanosoma cruzi, UniProt P28593), sequence (P28593 whole entry): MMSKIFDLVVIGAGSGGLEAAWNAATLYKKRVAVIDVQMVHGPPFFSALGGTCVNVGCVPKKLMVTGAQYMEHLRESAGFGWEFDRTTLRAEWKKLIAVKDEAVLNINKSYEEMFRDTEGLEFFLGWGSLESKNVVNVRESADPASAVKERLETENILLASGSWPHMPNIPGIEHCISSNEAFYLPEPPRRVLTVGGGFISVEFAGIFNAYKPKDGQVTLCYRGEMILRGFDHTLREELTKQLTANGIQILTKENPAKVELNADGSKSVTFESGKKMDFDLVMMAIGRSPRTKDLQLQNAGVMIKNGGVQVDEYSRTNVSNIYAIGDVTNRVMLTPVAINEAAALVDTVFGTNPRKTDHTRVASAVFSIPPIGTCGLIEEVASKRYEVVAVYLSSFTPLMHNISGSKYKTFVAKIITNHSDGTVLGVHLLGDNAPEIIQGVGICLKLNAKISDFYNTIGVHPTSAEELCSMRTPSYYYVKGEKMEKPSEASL
Trypanothione reductase (Trypanosoma brucei brucei, UniProt P39051), sequence (P39051 whole entry): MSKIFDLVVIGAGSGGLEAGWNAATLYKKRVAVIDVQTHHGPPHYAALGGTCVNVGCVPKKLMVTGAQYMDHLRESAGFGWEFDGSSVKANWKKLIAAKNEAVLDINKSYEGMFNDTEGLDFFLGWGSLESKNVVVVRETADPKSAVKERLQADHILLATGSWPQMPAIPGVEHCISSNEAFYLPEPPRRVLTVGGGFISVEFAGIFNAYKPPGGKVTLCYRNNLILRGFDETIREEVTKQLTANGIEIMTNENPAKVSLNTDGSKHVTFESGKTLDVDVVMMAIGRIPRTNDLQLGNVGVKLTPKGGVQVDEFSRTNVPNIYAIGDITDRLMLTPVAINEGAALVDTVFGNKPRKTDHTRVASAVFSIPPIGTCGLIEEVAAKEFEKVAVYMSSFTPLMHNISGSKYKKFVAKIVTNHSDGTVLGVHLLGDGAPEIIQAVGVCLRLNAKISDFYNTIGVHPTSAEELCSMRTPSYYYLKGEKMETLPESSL

Structure (SMILES): C[n+]1nn(-c2ccc(-c3nc(CCc4ccc(-c5ccccc5)cc4)cs3)c(OCCN3CCNC3=O)c2)cc1CCCCN.O=C(O)C(F)(F)F.O=S(=O)([O-])C(F)(F)F
- solubility thermodynamic at 24 h [1]: 12.4 mg/mL
- IC50 [2]: 5.2 µM
- IC50 [3]: 10.3 µM
- IC50 [4]: 4.9 µM
- IC50 [5]: 9.2 µM
- IC50 [6]: 3.6 µM
- EC50 [7]: 11.6 µM
- CC50 at 24 h [8]: > 75 µM
- selectivity ratio [9]: > 6.5
- EC50 [10]: 8.7 µM
- CC50 at 72 h [11]: > 75 µM
- selectivity ratio [12]: > 8.6
- Activity [13]: 20%
- Activity [14]: 15%
- Activity [15]: 50%
- inhibition [16]: Active
- inhibition [17]: Active
- inhibition [18]: Active
- inhibition [19]: Active
- Ki [20]: 1.2 µM
- Ki [21]: 0.2 µM
